CHRM4 antagonist – antagonists of human muscarinic M4 receptor (CHRM4); P08173; CHO-hM4 cells, ACh EC80, Fluo-8 calcium fluorescence; inhibition, % at 3 µM; actives 0.73% (n = 360,000); AID 624125;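 active = inhibition above its plate's cutoff, the mean inhibition of sample wells plus 3 SD, cut at about 27% in these data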
Target sequence (P08173 whole entry, looked up): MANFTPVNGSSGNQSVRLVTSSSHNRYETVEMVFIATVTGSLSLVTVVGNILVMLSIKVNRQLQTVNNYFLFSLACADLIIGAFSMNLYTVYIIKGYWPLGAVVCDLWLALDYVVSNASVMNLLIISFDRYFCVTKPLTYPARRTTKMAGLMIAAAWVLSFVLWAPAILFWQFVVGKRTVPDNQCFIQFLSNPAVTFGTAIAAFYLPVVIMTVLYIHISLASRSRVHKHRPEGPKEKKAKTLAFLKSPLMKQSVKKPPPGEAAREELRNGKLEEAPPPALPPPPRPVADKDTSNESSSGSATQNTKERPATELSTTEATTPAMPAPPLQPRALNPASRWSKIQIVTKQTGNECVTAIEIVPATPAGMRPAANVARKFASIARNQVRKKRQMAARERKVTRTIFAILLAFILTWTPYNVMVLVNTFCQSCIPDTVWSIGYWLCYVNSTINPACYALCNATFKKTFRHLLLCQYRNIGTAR
M4 PAM – CHRM4 positive allosteric modulation; P08173; activation, % at 3 µM; CHO-K1 hM4/Gqi5, Fluo-8 calcium fluorescence, ACh EC20; 0% = ACh EC20, 100% = maximal ACh; actives 0.4% (n = 360,000);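 active = activation above its plate's cutoff, the mean activation of sample wells plus 3 SD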
CHRM4 agonist – agonists of human muscarinic M4 receptor (CHRM4); CHO-K1 hM4/Gqi5, Fluo-8 calcium fluorescence; vehicle 0%, full acetylcholine response 100%; activation, % at 3 µM; actives 0.14% (n = 360,000); AID 624127;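 active = activation above the run mean over all test wells plus 3 SD, cut at about 32% in these data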;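 note: peak over basal fluorescence ratio per well then scaled between controls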
CHRM5 PAM – CHRM5 positive allosteric modulation. P08912. CHO-K1 hM5, Fluo-8 calcium, ACh EC20 PAM; 0% = ACh EC20, 100% = ACh EC100. activation, % at 3 µM. actives 0.3% (n = 360,000). AID 624038;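 active = activation above the run cutoff, the mean activation of all test compounds plus 3 SD, cut at about 18% in these data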
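Assay system – human M5 receptor in CHO-K1 cells · Read-out – % activation, ACh-normalized · Technique – Fluo-8 calcium fluorescence · Dosing – single-point, 3 µM nominal · Incubation – Fluo-8 loading 80 min at 37 °C plus 30 min room temperature · Repeats – singlicate, one well per test compound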
M5 ag – agonists of human muscarinic M5 receptor (CHRM5). CHO-K1 hM5 cells, Fluo-8 calcium fluorescence; 0% DMSO wells, 100% maximal acetylcholine response. actives 0.19% (n = 360,000). activation, % at 3 µM. P08912;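 active = activation above the run's mean over test compounds plus 3 SD, cut at about 23% in these data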;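 note: signal is peak over basal fluorescence ratio across the kinetic read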
CHRM5 antagonist – blocks acetylcholine activation of human M5 receptor | CHO-hM5 cells, Fluo-8 calcium fluorescence, ACh EC80 | inhibition, % at 3 µM | actives 0.59% (n = 360,000) | P08912;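 active = inhibition above a per-plate cutoff, the mean of that plate's test compounds plus 3 SD, cut at about 27% in these data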
Numbers stand for hits; – = inactive. Hits are enriched below; roughly 1.9% of the tested compounds scored in any of these assays.

SMILES	CHRM4 antagonist	M4 PAM	CHRM4 agonist	CHRM5 PAM	M5 ag	CHRM5 antagonist
Cc1c(C(=O)OCC(=O)N(C)c2ccccc2)oc2ccccc12	–	–	–	–	–	–
O=C(O)c1ccc2c(c1)C(=O)N(CCC1=CCCCC1)C2=O	–	–	–	–	–	–
CC1=C(C)CS(=O)N(S(=O)(=O)c2ccccc2)C1 (stereo not drawn)	–	–	–	–	–	–
O=C(C1=C[C@H](c2coc3ccccc3c2=O)C[C@H](OCCCCO)O1)N1CCN(Cc2ccccc2)CC1	–	–	–	–	–	62
O=C(Cc1ccccc1)Nc1nnc(-c2cccc([N+](=O)[O-])c2)s1	–	35	–	–	–	–
COc1ccc(NC(=O)C2c3ccccc3OCC(=O)N2CCc2ccccc2)cc1 (stereo not drawn)	–	–	–	–	–	–
COc1ccccc1CNC(=O)CN(C)S(=O)(=O)c1ccc(F)cc1	–	–	–	–	–	–
CC1CC(=O)Nc2ccccc2N1C(=O)CSc1nnnn1C(C)C (stereo not drawn)	–	–	–	–	–	–
Cn1c(-c2ccc3c(c2)OCO3)cnc1NCc1ccccc1Cl	50.4	–	–	–	–	–
CCOc1ccc(CCNC(=O)CCc2nnc3ccc(N4CCCCC4)nn23)cc1OCC	32	–	–	–	–	–
CC(=O)c1cc(C#N)c(N2CCCC2)nc1C	–	–	–	–	–	–
COCCn1c(=NC(=O)/C=C/c2cccs2)sc2cc(NC(C)=O)ccc21	–	21	–	–	–	–
CC1CCN(c2nc3ccccc3n2CC(=O)c2ccccc2)CC1	58	–	–	–	–	–
N#Cc1ccc(N2CCN(C(=O)c3cccc(F)c3)CC2)c(F)c1	–	16	–	–	–	–
C[C@H]1CN([C@@H](C)CO)C(=O)Cc2cc(NS(=O)(=O)c3cccs3)ccc2O[C@H]1CN(C)S(=O)(=O)c1cn(C)cn1	31.9	–	–	–	–	–
Cc1nn(-c2ccccc2)c(Cl)c1CN(C(=O)CCl)c1ccc(Cl)cc1	41.7	–	–	–	–	–
CC(OC(=O)Cc1n[nH]c(=O)c2ccccc12)C(=O)Nc1ccc(Cl)cn1 (stereo not drawn)	–	–	–	19	–	–
Cc1ccc(S(=O)(=O)N(C)C)cc1NC(=O)CN1C(=O)NC2(CCCCCC2)C1=O	–	–	–	–	–	29.1
NC(c1ccccc1)c1csc(Nc2ccc(S(N)(=O)=O)cc2)n1 (stereo not drawn)	–	–	–	–	–	–
NC(=O)c1ccc(NS(=O)(=O)c2ccc(S(=O)(=O)N3CCCC3)cc2)cc1	–	–	–	–	–	–
Cc1ccccc1C(=O)Nc1nnc(-c2cccnc2)o1	–	–	–	–	–	–
O=C(Nc1ncccc1O)c1ccc(S(=O)(=O)Nc2ccccc2)cc1	–	–	–	–	–	–
CC(=O)N1CCN(C(=O)c2ccc(OC3CCN(CCc4ccccc4)CC3)cc2)CC1	–	–	–	–	–	–
COc1ccc(S(=O)(=O)CCc2nnc(NC(=O)c3cccs3)s2)cc1	–	–	–	–	–	–
CCOc1ccc(N(CC(=O)NN=C2CCCC2)S(C)(=O)=O)cc1	–	–	–	–	–	–
SMILES	CHRM4 antagonist	M4 PAM	CHRM4 agonist	CHRM5 PAM	M5 ag	CHRM5 antagonist
NC(=O)CCC(=O)N1CCCC(C(=O)c2ccc(C(F)(F)F)cc2)C1 (stereo not drawn)	–	–	–	–	–	–
Cc1ccccc1C(=O)NNC(=S)NC(=O)c1ccc(Cl)cc1Cl	–	–	84.0	–	53.0	–
O=c1[nH]c(C2CCN(S(=O)(=O)c3ccc(S(=O)(=O)NC4CC4)cc3)CC2)nc2c1nnn2Cc1cccc(F)c1	44.9	–	–	–	–	–
OC(C#CCN1CCCC1)(c1ccccc1)c1cccc(F)c1 (stereo not drawn)	94	–	–	–	–	98
COc1ccc2c(c1)-c1nc(NC(=O)c3ccco3)sc1CC2	–	–	–	–	–	–
O=C(C1CCC(C(=O)N2CCc3ccccc32)CC1)N1CCc2ccccc21 (stereo not drawn)	–	–	–	–	–	–
O=C(C1CCCN(Cc2ccc(Br)cc2)C1)N1CCCCC1 (stereo not drawn)	–	–	–	–	–	–
Cc1cc(=O)n(Nc2ccccc2)c(O)c1C#N	–	–	–	–	–	–
Cn1cc(Cl)c(C(=O)OCC(=O)Nc2ccccc2)n1	–	–	–	–	–	47
O=C(NCc1ccccc1)C1=C[C@@H](c2coc3ccccc3c2=O)C[C@@H](OCCCCO)O1	–	–	–	–	–	28
CC(CC(=O)Nc1nnc(CC(C)(C)C)s1)c1ccccc1 (stereo not drawn)	–	–	–	21.6	–	–
Cc1nc(Nc2cc(F)ccc2C)c2nnn(Cc3ccccc3)c2n1	–	–	–	–	–	–
Cc1cc(C)cc(NC(=O)NCc2c(-c3ccccc3)noc2C)c1	–	–	–	–	–	–
O=C(Nc1nnc(CCS(=O)(=O)c2ccc3ccccc3c2)s1)c1cccs1	–	21.2	–	–	–	–
COc1ccc(Oc2c(C)oc3c(CN4CCOCC4)c(O)ccc3c2=O)cc1	41	–	–	–	–	–
O=C(CCCN1C(=O)/C(=C\c2cccs2)SC1=S)Nc1cccc(C(=O)O)c1	–	21	–	–	–	–
O=c1cc2c(nn1Cc1ccc(Cl)cc1)-c1ccccc1CC2	–	–	–	30	–	–
Cc1sc2nc(CN3CCCC3)nc(N3CCN(C(=O)c4ccco4)CC3)c2c1C	–	–	–	–	–	–
Cc1c(CCOC(=O)C23CC4(C)CC(C)(CC(C)(C4)C2)C3)sc[n+]1CC(=O)c1ccccc1	–	–	–	–	–	–
CCn1c(=O)c(=O)[nH]c2cc(C(=O)NC3CC3)ccc21	–	–	–	–	–	–
O=C(O)COc1ccc(/C=C2\SC(=Nc3ccccc3)N(c3ccccc3)C2=O)cc1	30	–	–	–	–	–
CC(=O)OCCCCCCCCCCC[N+]1(C)CCCCC1	56	–	–	–	–	–
CNc1ccc(Cl)cc1S(=O)(=O)c1ccccc1[N+](=O)[O-]	–	–	–	–	–	–
CCN(CC)c1ccc(/C=C/C(=O)c2ccc(Br)cc2)cc1	67	–	94	–	113	67
CCCC(=O)NC1=C(Cl)C(=O)c2ccccc2C1=O	61	–	–	–	–	32
CC(C)NC(=O)c1ccc(NC(=O)CC2SC(N3CCCC3)=NC2=O)cc1 (stereo not drawn)	–	–	–	–	–	–
COc1cc(/C=C2/SC(=S)N(c3c(C)n(C)n(-c4ccccc4)c3=O)C2=O)ccc1O	–	–	–	–	28.9	–
